Experimental data published in publication PMC4486254 (Bioorganic & medicinal chemistry, 2010).

System: HIV-1HXB2
Assay: Replication assay
Format: cell-based
Details: at concentrations below 10 µM; MT-4 Luc system
Summary of the method: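 MT-4 cells stably transduced with a firefly luciferase cassette by a murine leukemia viral vector, constitutively expressing luciferase. 1 × 10^3 cells per well infected with HIV-1 HXB2 alongside various peptide concentrations. Cells lysed at 6–7 days post-infection; luciferase activity measured as chemiluminescence, in relative luciferase units. A retained signal indicates protection from virus-induced death; a drop indicates cytotoxicity.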

## Ac-QIFEHLAGIIQILRFLRI-R8-NH2 [control peptide isomer of 5]
  anti-HIV activity (in words): did not show anti-HIV activity
